Test results taken from ChEMBL document CHEMBL3872228, “A new scaffold of topoisomerase I inhibitors: Design, synthesis and biological evaluation” (2016).
Calls of active or inactive are those of the source. The calls are words filed in the database; no cut-off is given here.

Experiments:
[1] = Growth inhibition of human H460 cells after 72 hrs by trypan blue assay; type: functional; details: NCI-H460, 72 h
Procedure, shortened: (§1)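 Medium: HeLa in F-12 [HAM]; H460 and MSTO-211H in RPMI 1640 plus Hepes, pyruvate and glucose. All media contained 10% heat-inactivated FCS and antibiotics; 37°C, 5% CO2. 3–4 × 10^4 cells/well grew 24 h, then test agents were added at various concentrations for 72 h. Viability by trypan blue; GI50 = concentration giving 50% reduction in cell number vs control.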

[2] = Growth inhibition of human MSTO-211H cells after 72 hrs by trypan blue assay; type: functional; procedure, shortened: as §1
[3] = Growth inhibition of human HeLa cells after 72 hrs by trypan blue assay; type: functional; procedure, shortened: as §1
[4] = Binding affinity to DNA (unknown origin) assessed as induction of negative LD signal at 260 nm at 1.2 x 10^-5 M by linear flow dichroism method; details: in the assay text read “380 to 520 nm” for “260 nm”
Procedure, shortened: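 Linear flow dichroism: aqueous DNA solutions at 1.9 × 10^-3 M in ETN buffer (10 mM TRIS, 1 mM EDTA, pH 7.0, 0.01 M NaCl); spectra recorded at 25°C at [drug]/[DNA] ratios of 0 and 0.08.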

[5] = molecular target: T1, DNA topoisomerase 1 (Homo sapiens) (UniProt P11387); assay: Inhibition of human recombinant topoisomerase 1 catalytic activity assessed as decrease in relaxation of supercoiled pBR322 DNA at 100 uM after 60 mins by agarose gel electrophoresis
T1 sequence (whole entry): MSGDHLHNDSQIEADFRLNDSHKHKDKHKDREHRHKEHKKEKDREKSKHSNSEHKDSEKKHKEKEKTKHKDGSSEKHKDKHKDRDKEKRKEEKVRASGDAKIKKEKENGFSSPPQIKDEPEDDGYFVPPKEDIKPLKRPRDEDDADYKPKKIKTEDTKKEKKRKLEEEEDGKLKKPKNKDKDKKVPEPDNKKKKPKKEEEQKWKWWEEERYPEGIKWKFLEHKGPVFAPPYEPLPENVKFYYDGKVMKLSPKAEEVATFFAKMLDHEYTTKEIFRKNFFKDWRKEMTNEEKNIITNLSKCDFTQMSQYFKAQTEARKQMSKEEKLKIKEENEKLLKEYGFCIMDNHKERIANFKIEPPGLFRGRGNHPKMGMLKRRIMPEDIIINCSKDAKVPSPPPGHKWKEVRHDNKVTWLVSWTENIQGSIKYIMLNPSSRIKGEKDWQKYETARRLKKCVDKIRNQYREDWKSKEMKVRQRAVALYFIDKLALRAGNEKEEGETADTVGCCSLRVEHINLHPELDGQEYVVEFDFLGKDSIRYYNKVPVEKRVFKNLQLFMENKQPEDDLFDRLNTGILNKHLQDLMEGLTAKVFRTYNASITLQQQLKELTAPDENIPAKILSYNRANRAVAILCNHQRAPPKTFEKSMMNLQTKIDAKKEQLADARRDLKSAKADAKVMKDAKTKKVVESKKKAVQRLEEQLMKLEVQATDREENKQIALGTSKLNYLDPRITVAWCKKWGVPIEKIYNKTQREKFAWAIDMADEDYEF
Procedure, shortened: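 Supercoiled pBR322 plasmid (0.25 µg) with 2U human recombinant topoisomerase I plus test compound, 60 min at 37 °C. Stopped with SDS stop buffer and proteinase K (50 µg/mL), a further 30 min at 37 °C. Run on 1% agarose; post-stained with ethidium bromide 1 µg/mL in TAE and imaged under UV.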

[6] = molecular target: T1, DNA topoisomerase 1 (Homo sapiens); assay: Poison activity at human recombinant topoisomerase 1 assessed as enzyme-supercoiled pBR322 DNA cleavable complex at 500 uM after 60 mins by agarose gel electrophoresis
[7] = molecular target: T1, DNA topoisomerase 1 (Homo sapiens); assay: Poison activity at human recombinant topoisomerase 1 assessed as enzyme-supercoiled pBR322 DNA cleavable complex at 25 to 100 uM after 60 mins by agarose gel electrophoresis

Compound	GI50 [1]	GI50 [2]	GI50 [3]	Activity [4]	inhibition [5]	Activity [6]	Activity [7]
C=CC[C@@]12CCN[C@@H]1n1c3nc4ccc(O)cc4cc3c(=O)c3cc(O)cc2c31	4.8 µM	7 µM	15.3 µM				
C=CC[C@@]12CCN(C(=O)OC(C)(C)C)[C@@H]1n1c3nc4ccc(O)c(CN(C)C)c4cc3c(=O)c3cccc2c31	17.8 µM	22.8 µM	35.2 µM				
C=CC[C@@]12CCN[C@@H]1n1c3nc4ccc(O)c(CN(C)C)c4cc3c(=O)c3cccc2c31	26.2 µM	29.1 µM	29.3 µM				
C=CC[C@@]12CCN(C)[C@@H]1n1c3nc4ccc(OC)cc4cc3c(=O)c3cc(OC)cc2c31	50 µM	34.2 µM	18.3 µM				
C=CC[C@@]12CCN[C@@H]1n1c3nc4ccc(OC)cc4cc3c(=O)c3cccc2c31	8.9 µM	7.8 µM	14.8 µM	Active	Active	Active	
COc1ccc2nc3c(cc2c1)c(=O)c1cccc2c1n3[C@H]1NCC[C@@]21CCO	0.85 µM	1.9 µM	1.4 µM	Active	Active		Active
CC[C@@]1(O)C(=O)OCc2c1cc1n(c2=O)Cc2cc3ccccc3nc2-1 [CAMPTOTHECIN]	0.002 µM	0.0021 µM	0.0054 µM				
CC(C)(C)OC(=O)N1CC[C@@]2(CCO)c3cccc4c(=O)c5cc6cc(O)ccc6nc5n(c34)[C@@H]12	26.8 µM	13.7 µM	13 µM				
C=CC[C@@]12CCN[C@@H]1n1c3nc4ccccc4cc3c(=O)c3cccc2c31	14.4 µM	13 µM	16.5 µM				
C=CC[C@@]12CCN[C@@H]1n1c3nc4ccccc4cc3c(=O)c3cc(OC)cc2c31	32.2 µM	14.4 µM	30.7 µM				
C=CC[C@@]12CCN(C(=O)OC(C)(C)C)[C@@H]1n1c3nc4ccc(O)cc4cc3c(=O)c3cccc2c31	32.7 µM	24.1 µM	30.5 µM				
C=CC[C@@]12CCN[C@@H]1n1c3nc4ccc(O)cc4cc3c(=O)c3cccc2c31	> 50 µM	18.7 µM	19 µM				
C=CC[C@@]12CCN[C@@H]1n1c3nc4ccc(OC)cc4cc3c(=O)c3cc(OC)cc2c31	18.6 µM	13.5 µM	16.6 µM				
CN(C)Cc1c(O)ccc2nc3c(cc12)c(=O)c1cccc2c1n3[C@H]1N(C(=O)OC(C)(C)C)CC[C@@]21CCO	16.4 µM	20 µM	13 µM				
